Sampled rows, rich in hits. Any-hit rate of the full collection: about 4.1%.
KCNK3 inh = human KCNK3 channel inhibition, primary screen. AID 602410. B-score at 10 µM. CHO-KCNK3 thallium flux, FluxOR fluorescence; stronger effect = lower value. hit rate 0.84% among 340,000. O14649;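 active = B-score under library mean minus 4 SD, starting fluorescence ratio at most library mean plus 5 SD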;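 note: more negative B-score means stronger inhibition of thallium flux through KCNK3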
Target sequence (O14649 whole entry, looked up): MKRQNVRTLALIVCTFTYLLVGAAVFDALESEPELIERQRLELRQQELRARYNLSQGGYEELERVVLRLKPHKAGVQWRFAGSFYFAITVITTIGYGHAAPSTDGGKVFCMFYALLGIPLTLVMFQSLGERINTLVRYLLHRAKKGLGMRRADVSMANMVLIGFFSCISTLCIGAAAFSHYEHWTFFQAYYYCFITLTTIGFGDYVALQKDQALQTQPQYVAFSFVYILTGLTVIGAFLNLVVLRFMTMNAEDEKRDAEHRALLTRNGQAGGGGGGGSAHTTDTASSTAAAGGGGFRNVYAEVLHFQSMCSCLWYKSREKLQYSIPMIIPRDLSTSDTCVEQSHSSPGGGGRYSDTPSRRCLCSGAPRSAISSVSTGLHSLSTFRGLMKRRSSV
KCC2 mod = modulators of human KCC2 chloride dependent transport; Q9H2X9; KCC2 cells, thallium flux FluoZin-2 fluorescence; B-score of Tl+ flux slope (higher = more flux/activation; lower = inhibition) at 10 µM; hit rate 2.2% among 190,000; AID 1456;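 active = thallium flux slope and its plate-corrected score both differing from the plate sample mean at a set confidence after two filtering rounds, in either direction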;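 note: slope of fluorescence scaled to starting intensity during 10 to 20 s after thallium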
KCNQ1 act = potentiates or activates the human KCNQ1 potassium channel; CHO-K1 KCNQ1, thallium flux FluxOR fluorescence; stronger effect = higher value; hit rate 0.35% among 310,000; AID 2648; P51787; B-score at 10 µM;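 active = fluorescence ratio B-score, a plate-corrected score, at least three library SD, with initial intensity B-score within 5 SD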
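assay system = CHO-K1 cells stably expressing KCNQ1 | medium = assay buffer, equal DMSO in all wells | timing = 37 °C overnight plating, 90-min dark dye load, 20-min compound pretreatment | measured by = kinetic FluxOR thallium fluorescence, 10-s 1-Hz baseline, 110-s post-stimulus read | measure = fluorescence change relative to baseline, converted to B score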
hERG rescue = shields human hERG channel from block by proarrhythmic agents | Q12809 | CHO-hERG, FluxOR thallium flux, dofetilide IC70 present | activation (rescue from dofetilide block), less the hit threshold, % at 10 µM | hit rate 0.51% among 310,000 | AID 1511;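 active = activation above the mean of controls blocked by dofetilide plus 5 SD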;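 note: thallium influx through hERG after potassium depolarization seen as dye fluorescence rise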
KCNQ1 block = human KCNQ1 channel inhibition | CHO-K1 KCNQ1, FluxOR thallium flux fluorescence; stronger effect = higher value | B-score at 10 µM | hit rate 1.3% among 310,000 | AID 2642;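 active = compounds whose thallium flux B-score, printed positive for inhibition, exceeds three library SD while starting fluorescence stays within three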;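 note: channel opened by potassium depolarization with thallium stimulus after 20 min compound exposure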
KCNK9 block = human KCNK9 channel inhibition. Q9NPC2. HEK293 KCNK9, FluxOR thallium flux fluorescence; stronger effect = lower value. B-score at 10 µM. hit rate 1.2% among 310,000. AID 488922;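 active = ratio B-score over 3 SD below the library mean, with starting fluorescence within 5 SD of its mean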;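 note: negative B-score means less thallium flux so channel inhibition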
KCNK9 block conf = confirmation of human KCNK9 potassium channel inhibitors; shares compounds with KCNK9 block; HEK293 KCNK9 cells, FluxOR thallium flux fluorescence; inhibition, % at 10 µM; hit rate 43% among 4,900;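 active = thallium signal inhibited by more than 5 SD of the compound-free buffer control wells, on both duplicate plates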
Kir2-1 spec = mouse Kir2.1 off-target activity of KCNK9 modulators. shares compounds with KCNK9 block. inhibition, % at 10 µM. hit rate 4% among 4,900. Kir2.1 cells, FluxOR thallium flux fluorescence;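 active = thallium signal drop more than 5 SD beyond the mean of the no-compound control wells, seen in both duplicate plates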;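 note: signal is fluorescence rise after thallium addition divided by baseline fluorescence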
Target sequence (P35561 whole entry, looked up): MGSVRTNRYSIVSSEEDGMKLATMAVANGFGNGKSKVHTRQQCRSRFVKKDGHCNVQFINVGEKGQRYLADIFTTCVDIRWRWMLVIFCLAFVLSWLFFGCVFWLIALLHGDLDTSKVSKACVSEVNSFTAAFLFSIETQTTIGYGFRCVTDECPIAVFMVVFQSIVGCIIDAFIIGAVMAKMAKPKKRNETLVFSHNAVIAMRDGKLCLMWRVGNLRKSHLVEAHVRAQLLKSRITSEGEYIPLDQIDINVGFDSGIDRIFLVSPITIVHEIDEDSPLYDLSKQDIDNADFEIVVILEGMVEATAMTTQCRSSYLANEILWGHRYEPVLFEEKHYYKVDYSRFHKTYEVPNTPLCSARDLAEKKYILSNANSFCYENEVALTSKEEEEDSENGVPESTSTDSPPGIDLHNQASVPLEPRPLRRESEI
KCNK9 uninduced = second counter-screen for KCNK9 modulators: effect in non-induced cells; inhibition, % at 10 µM; non-induced KCNK9-HEK293, FluxOR thallium flux; shares compounds with KCNK9 block; hit rate 40% among 4,900;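 active = thallium signal drop beyond 5 SD of the untreated control mean, on both duplicate plates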
Of the large screens only hits and unclear results are named; the others gave an inactive call (follow-up assays come after a bar, where shown).

Cc1noc(C)c1NC(=O)Nc1ccc2c(c1)C(=O)N([C@H](C)CO)C[C@H](C)[C@@H](CN(C)S(=O)(=O)c1cccs1)O2	none (no result: KCC2 mod, KCNQ1 act, hERG rescue, KCNQ1 block, KCNK9 block)
COc1cc(OC)cc(C(=O)NCC2CCCN(Cc3cccc(C(C)=O)c3)C2)c1 (centres undefined)	none (no result: KCC2 mod)
CN(C)c1ccccc1C(=O)N1CCCC(C(=O)c2ccc3ccccc3c2)C1 (centres undefined)	none | KCNK9 block conf inactive | Kir2-1 spec inactive | KCNK9 uninduced inactive
CN(C)S(=O)(=O)c1ccc(C(=O)OCc2ccc([N+](=O)[O-])cc2)cc1	none
O=C(c1ccc2ccccc2c1)C1CCCN(C(=O)c2cccnc2)C1 (centres undefined)	none (no result: KCC2 mod)
O=C(Nc1cc(C(F)(F)F)ccc1N1CCCCC1)c1cccc([N+](=O)[O-])c1	none
O=C(NCc1ccccc1)C1=C[C@H](c2ccc(Br)cc2)C[C@H](OCCCCO)O1	none (no result: KCC2 mod) | KCNK9 block conf inactive | Kir2-1 spec inactive | KCNK9 uninduced inactive
CC(=O)N1c2ccc(S(=O)(=O)N3CCC(C(=O)Nc4cccc(C)c4)CC3)cc2CC1C (centres undefined)	none (no result: KCC2 mod)
O=C(/C=C/c1cn(-c2ccccc2)nc1-c1cccnc1)N1CCCCC1	none
Cc1cc(C)n(CC(O)CN2c3ccccc3Sc3ccccc32)n1 (centres undefined)	KCNQ1 block 6 (no result: KCC2 mod) | KCNK9 block conf inactive | Kir2-1 spec inactive | KCNK9 uninduced inactive
CC(=O)Nc1ccc(NC(=O)COC(=O)C2CCCCC2)cc1	none (no result: KCC2 mod, KCNQ1 act, hERG rescue, KCNQ1 block, KCNK9 block)
O=C(c1cc(COc2ccc(F)cc2F)on1)N1CC[C@@H]2CCCC[C@H]2C1	none (no result: KCC2 mod) | KCNK9 block conf inactive | Kir2-1 spec inactive | KCNK9 uninduced inactive
Cc1ccc(S(=O)(=O)N2CCOCC2)cc1NC(=O)COC(=O)CNC(=O)c1ccc(C(C)(C)C)cc1	none
O=[N+]([O-])c1ccc(COc2cccc(CNc3ccc(F)cc3)c2)cc1	KCNQ1 block 6, KCNK9 block -8.3 | KCNK9 block conf 41% | Kir2-1 spec inactive | KCNK9 uninduced inactive
Cc1cc2cc(CCNC(=O)CCCc3ccccc3)c(=O)[nH]c2cc1C	none (no result: KCC2 mod)
CS(=O)(=O)c1ccc2nc(NC(=O)c3ccc(NS(=O)(=O)c4ccc(F)c(F)c4)cc3)sc2c1	none (no result: KCC2 mod)
Cc1ccc2cc(CN(Cc3ccc4c(c3)OCO4)Cc3nnnn3Cc3ccco3)c(=O)[nH]c2c1C	none
COc1cc(OC)c(C(=O)OCC(=O)NCC2CCCCC2)cc1OC	none (no result: KCC2 mod, KCNQ1 act, hERG rescue, KCNQ1 block, KCNK9 block)
Fc1ccccc1COc1ccc(-c2nnn(Cc3ccccc3F)n2)cc1	none | KCNK9 block conf inactive | Kir2-1 spec inactive | KCNK9 uninduced inactive
CC(C)Cc1cc(C(=O)N2CCCC(C(=O)c3cc(F)ccc3F)C2)no1 (centres undefined)	none (no result: KCC2 mod) | KCNK9 block conf inactive | Kir2-1 spec inactive | KCNK9 uninduced inactive
O=C(CNC(c1ccccc1)c1ccccc1)Nc1ccccc1-c1ccccc1	KCNK9 block -12 | KCNK9 block conf 26% | Kir2-1 spec inactive | KCNK9 uninduced 42%
O=C(NC(=S)NC1C2CC3CC(C2)CC1C3)C12CC3CC(CC(C3)C1)C2 (centres undefined)	none | KCNK9 block conf inactive | Kir2-1 spec inactive | KCNK9 uninduced inactive
COc1ccc(C2CC(c3ccccc3)=NN2C(=O)COC(=O)c2nc3nc(C)cc(C)n3n2)cc1 (centres undefined)	none
O=C1[C@H]2CCC=C[C@H]2[C@H](c2cccc(Br)c2)N1Cc1ccccc1	none (no result: KCC2 mod, KCNQ1 act, hERG rescue, KCNQ1 block, KCNK9 block)
Cc1ccc2ccc(C(Nc3ccccn3)c3ccccc3)c(O)c2n1 (centres undefined)	none | KCNK9 block conf inactive | Kir2-1 spec inactive | KCNK9 uninduced inactive
CC(C)CCN(C(=O)c1ccc(Br)cc1)c1c(N)n(Cc2ccccc2)c(=O)[nH]c1=O	none (no result: KCC2 mod, KCNQ1 act, hERG rescue, KCNQ1 block, KCNK9 block)
CCC(C)(C)n1nnnc1C(C(C)C)N(Cc1ccco1)Cc1cc2cc3c(cc2[nH]c1=O)OCO3 (centres undefined)	KCNK9 block -10 (no result: KCC2 mod) | KCNK9 block conf 42% | Kir2-1 spec inactive | KCNK9 uninduced 42%
COC(=O)CCc1c[nH]c2ccc([N+](=O)[O-])cc12	none (no result: KCC2 mod, KCNQ1 act, hERG rescue, KCNQ1 block, KCNK9 block)
CC(C)Oc1ccc(Cn2c(=O)sc3ccccc32)cc1	none | KCNK9 block conf inactive | Kir2-1 spec inactive | KCNK9 uninduced 30.5%
COc1nccnc1NS(=O)(=O)c1ccc(N)cc1	none (no result: KCC2 mod)
CCCC(C)C(=O)Nc1ccccc1C(=O)OCC (centres undefined)	none
CCNc1oc(COc2cccc(C)c2)nc1C#N	none
Cc1cccc(N2CCN(CC3CCCCC3)CC2)c1C	none (no result: KCC2 mod)
CC(C)[C@H](NC(=O)OCc1ccccc1)C(=O)OCC(=O)N1C(C)CCCC1C (some centres undefined)	none (no result: KCC2 mod, KCNQ1 act, hERG rescue, KCNQ1 block, KCNK9 block)
Cc1cc(N2C(=O)C(O)=C(C(=O)c3ccc(C)o3)C2c2ccc([N+](=O)[O-])cc2)no1 (centres undefined)	none (no result: KCC2 mod)
COc1ccc(C(=O)Nc2ccccc2C(=O)N/N=C/c2cccc3ccccc23)cc1	KCNK9 block -8.5 | KCNK9 block conf 61% | Kir2-1 spec inactive | KCNK9 uninduced 37%
CCN(CC)C(=O)Cn1cc(S(=O)(=O)CC(=O)Nc2ccc(C(N)=O)cc2)c2ccccc21	none (no result: KCC2 mod)
COCC(=O)NC1CCN(S(=O)(=O)c2ccc(C(=O)O)cc2)CC1	none (no result: KCC2 mod)
COc1ccc(N2Nc3n[nH]c(N)c3N2)cc1	none
CCOC(=O)c1c(NC(=O)CSc2nnc(Cc3ccccc3)o2)sc(C)c1C	none | KCNK9 block conf inactive | Kir2-1 spec inactive | KCNK9 uninduced inactive
CCOc1ccccc1C(=O)N[C@H](C(=O)OCc1cc([N+](=O)[O-])cc2c1OCOC2)C(C)C	KCNK9 block -10 | KCNK9 block conf 48% | Kir2-1 spec inactive | KCNK9 uninduced 25%
Cc1ccc(-c2cc(-c3ccc(F)cc3)c(C#N)c(N)n2)o1	none
CCOC(=O)C1CCCN(C(=O)c2ccc(S(=O)(=O)Nc3ccccc3OC)cc2)C1 (centres undefined)	none (no result: KCC2 mod, KCNQ1 act, hERG rescue, KCNQ1 block, KCNK9 block)
COc1ccc(C(=O)O)cc1S(=O)(=O)N1CCN(Cc2ccc3c(c2)OCO3)CC1	none (no result: KCC2 mod, KCNQ1 act, hERG rescue, KCNQ1 block, KCNK9 block)
Brc1ccc(Br)c2cnccc12	none (no result: KCC2 mod, KCNQ1 act, hERG rescue, KCNQ1 block, KCNK9 block)
Cc1ccc(CNc2nc(-c3cccs3)nc3ccccc23)cc1	KCNK9 block -8.84 | KCNK9 block conf 35.5% | Kir2-1 spec inactive | KCNK9 uninduced 30.0%
